The target of experiment [1] is T1, Growth hormone secretagogue receptor type 1 (Homo sapiens, UniProt Q92847). Nature of the experiment: Displacement of [125I-His9]ghrelin from human GHS1a receptor expressed in LLC PK1 cells. Format: cell-based. The essentials: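 Membranes from LLC PK-1 cells transiently electroporated with hGHS-R1a (harvested about 48 h), 10 µg protein, incubated 60 min at 25 °C with 60 pM 125I-His9-ghrelin in Tris pH 7.3/MgCl2/EDTA/bacitracin buffer. Filtered, washed, gamma counted; nonspecific binding with 10 µM ghrelin. Triplicates, at least three experiments.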
T1 sequence (Q92847 whole entry): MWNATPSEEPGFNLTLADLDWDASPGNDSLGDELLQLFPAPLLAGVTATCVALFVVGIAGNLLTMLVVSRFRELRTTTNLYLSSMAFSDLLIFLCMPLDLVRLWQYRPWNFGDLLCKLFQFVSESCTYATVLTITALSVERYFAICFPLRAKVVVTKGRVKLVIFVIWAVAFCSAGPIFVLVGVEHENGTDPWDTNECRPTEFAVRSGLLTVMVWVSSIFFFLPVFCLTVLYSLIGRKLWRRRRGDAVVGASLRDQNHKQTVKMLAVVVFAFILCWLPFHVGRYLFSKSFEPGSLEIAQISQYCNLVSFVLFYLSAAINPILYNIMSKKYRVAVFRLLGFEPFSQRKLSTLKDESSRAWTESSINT

The target of experiment [2] is T1, Growth hormone secretagogue receptor type 1. Nature of the experiment: Activity at human GHS1a receptor expressed in CHO cells assessed as intracellular calcium mobilization relative to 0.1 uM ghrelin. The class given is functional, cell-based. Background: Calcium assays in cells follow changes in intracellular calcium, usually with a dye or a luminescent sensor.

For experiment [3] the target is unchanged. Nature of the experiment: Antagonist activity at human GHS1a receptor expressed in CHO cells assessed as inhibition of ghrelin-induced intracellular calcium mobilization. The class given is functional, cell-based. The essentials: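 Calcium flux (Fluo-4AM, ex 485/em 525 nm) in CHO cells transiently expressing hGHS-R1a. Antagonist inhibition curves against 0.1 µM ghrelin give IC50; Kb by Cheng-Prusoff, with Schild analysis of ghrelin EC50 shifts for pA2 and exact Kb. Signal as percentage of 10 µM ghrelin response; duplicates, at least three experiments.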

For experiment [4] the target is unchanged. Nature of the experiment: Agonist activity at human GHS1a receptor expressed in CHO cells assessed as induction of intracellular calcium mobilization. The class given is functional, cell-based. Particulars: for Activity: filed as partial agonist. The essentials:
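CHO cells transiently expressing hGHS-R1a via electroporation, Fluo-4AM loaded (1 µM, 1 h, 37 °C), calcium fluorescence read 60 s at ex 485/em 525 nm. EC50 from agonist dose-response curves, response as percentage of maximal signal from 10 µM ghrelin; triplicates, means of at least three experiments.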

The subject of experiment [5] is Rattus norvegicus. As to the kind of experiment: Inhibition of hexarelin-stimulated cumulative food intake in Sprague-Dawley rat at 80 ug/kg, sc at 6 hrs. The class given is functional. The essentials:
(§1)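 Male Sprague-Dawley rats (125-150 g), singly housed, acclimated and trained. Compound given sc at 0, 20, 80, 160 or 320 µg/kg at -10 min, then hexarelin 80 µg/kg sc at time 0. Food weighed hourly for 6 h, normalized as g/100 g body weight; 7-8 determinations, one-way ANOVA with Dunnett's test.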

The subject of experiment [6] is Rattus norvegicus. As to the kind of experiment: Inhibition of hexarelin-stimulated cumulative food intake in Sprague-Dawley rat at 320 ug/kg, sc at 6 hrs. The class given is functional. The essentials: as §1
Experiment [7] has as its system Rattus norvegicus. As to the kind of experiment: Stimulation of cumulative food intake in Sprague-Dawley rat at 160 ug/kg, sc at 6 hrs relative to 80 ug/kg hexarelin. Format: functional. The essentials:
(§2)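 Male Sprague-Dawley rats (125-150 g), singly housed and trained, given compound sc alone (cumulative food intake as g/100 g body weight, weighed hourly to 6 h); percentage variation calculated as (compound minus hexarelin 80 µg/kg intake)/hexarelin intake at 6 h. Mean ± SEM, ANOVA with Dunnett's test.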

Experiment [8] has as its system Rattus norvegicus. As to the kind of experiment: Effect on growth hormone secretion in Sprague-Dawley rat at 160 ug/kg, sc. The class given is functional. The method in brief: (§3)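 Male 10-day-old Sprague-Dawley pups (~25 g), groups of eight, separated from dams 1 h before. Compounds in DMSO diluted with saline, sc; hexarelin 80 µg/kg, test compound 160 µg/kg; with combined treatment compound given 10 min before hexarelin. Killed 15 min later; plasma GH by rat GH enzyme immunoassay, ng/mL.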

The test system of experiment [9] is Rattus norvegicus. As to the kind of experiment: Inhibition of hexarelin-stimulated cumulative food intake in Sprague-Dawley rat at 160 ug/kg, sc at 6 hrs. Format: functional. The method in brief: as §1
Experiment [10] concerns Rattus norvegicus. As to the kind of experiment: Inhibition of hexarelin-stimulated cumulative food intake in Sprague-Dawley rat at 20 ug/kg, sc at 6 hrs. Format: functional. The essentials: as §1
Experiment [11] deals with Rattus norvegicus. As to the kind of experiment: Stimulation of cumulative food intake per 100 g body weight in Sprague-Dawley rat at 160 ug/kg, sc at 6 hrs. Format: functional. The essentials: as §2
The test system of experiment [12] is Rattus norvegicus. Nature of the experiment: Effect on growth hormone secretion in Sprague-Dawley rat at 80 ug/kg, sc. The class given is functional. The method in brief:
as §3

The subject of experiment [13] is Rattus norvegicus. Nature of the experiment: Stimulation of cumulative food intake in Sprague-Dawley rat at 80 ug/kg, sc at 6 hrs. Format: functional. The method in brief: as §2

Each structure is given as a SMILES string. Square brackets hold non-standard residues; d marks the D form. Peptide text beside a SMILES is read from it. dTrp(2-Me) = Cc1[nH]c2ccccc2c1C[C@@H](N)C(=O)O

For orientation: IC50 means the concentration that gives 50% inhibition. A lower IC50 goes with higher potency. As a reminder, the Kb is the equilibrium dissociation constant of an antagonist, usually derived from a functional assay. Broadly, the EC50 is the concentration needed to bring the measured effect to its halfway point.

On to `COc1ccc(Cn2c(CCCc3c[nH]c4ccccc34)nnc2[C@@H](Cc2c[nH]c3ccccc23)NC(=O)C(C)(C)N)cc1`, for which the IC50 in experiment [1] came out at 145 nM. The Activity in experiment [2] came to 0%. Also, the Kb in [3] was found to be 12 nM.
Regarding `COc1ccccc1Cn1c(CCc2c[nH]c3ccccc23)nnc1[C@@H](Cc1c[nH]c2ccccc12)NC(=O)C(C)(C)N`, the Activity was 50% in experiment [2] and “Partial agonist” in experiment [3] (filed as partial agonist).
Consider `CC(C)(N)C(=O)N[C@H](Cc1c[nH]c2ccccc12)c1nnc(CCCc2c[nH]c3ccccc23)n1Cc1ccccc1`, for which the 50% effective concentration (EC50) in experiment [4] was 49 nM. Moreover, the half-maximal inhibitory concentration (IC50) in [1] stood at 33 nM. The Activity in the experiment on Rattus norvegicus [5] was 0.25 g; in the experiment on Rattus norvegicus [6], 0.08 g; in the experiment on Rattus norvegicus [7], -97%; in experiment [2], 30%; with Rattus norvegicus [8] it was 13 ng/mL; in the experiment with Rattus norvegicus [9], 0.25 g. Moreover, the Activity in the experiment on Rattus norvegicus [10] is reported as 0.46 g; in the experiment on Rattus norvegicus [11] it was 0.01 g.
On to `CC(C)(N)C(=O)N[C@H](Cc1c[nH]c2ccccc12)c1nnc(CCCc2c[nH]c3ccccc23)n1CCc1ccccc1`, for which, in [4], the EC50 turned out to be 15 nM. Also, the half-maximal inhibitory concentration (IC50) in [1] came out at 11 nM. The Activity in the experiment on Rattus norvegicus [7] is -21%; in [2], 18%; in the experiment on Rattus norvegicus [11], 0.75 g.
`COc1cc(Cn2c(CCc3ccccc3)nnc2[C@@H](Cc2c[nH]c3ccccc23)NC(=O)C(C)(C)N)cc(OC)c1` yielded a concentration for half-maximal inhibition (IC50) in [1] of more than 1000 nM. For the same compound, the Activity in [2] is 0%; in experiment [3] (filed as antagonist) it was “Antagonist”.
Consider `Cc1[nH]c2ccccc2c1C[C@@H](NC(=O)[C@@H](N)Cc1c[nH]cn1)C(=O)N[C@@H](C)C(=O)N[C@@H](Cc1c[nH]c2ccccc12)C(=O)N[C@H](Cc1ccccc1)C(=O)N[C@@H](CCCCN)C(N)=O` [EXAMORELIN] (H-H[dTrp(2-Me)]AW[dF]K-NH2), for which the Activity with Rattus norvegicus [12] turned out to be 170 ng/mL; with Rattus norvegicus [13], 1.01 g.
As for `CC(C)(N)C(=O)N[C@H](Cc1c[nH]c2ccccc12)c1nnc(CCc2c[nH]c3ccccc23)n1CCc1c[nH]c2ccccc12`, the Activity entry in experiment [4] was “Partial agonist”; in the experiment on Rattus norvegicus [7] it was -25%; in experiment [2], 82%; with Rattus norvegicus [11], 0.27 g. In experiment [1], this compound registered an IC50 of 150 nM.
Turning to `COc1ccc(Cn2c(Cc3c[nH]c4ccccc34)nnc2[C@@H](Cc2c[nH]c3ccccc23)NC(=O)C(C)(C)N)cc1`, the IC50 in experiment [1] turned out to be 660 nM. The Activity in experiment [2] was 0%; in [3] (filed as antagonist), “Antagonist”.
As for `COc1ccccc1Cn1c(CCc2ccccc2)nnc1[C@@H](Cc1c[nH]c2ccccc12)NC(=O)C(C)(C)N`, in experiment [4], the half-maximal effective concentration (EC50) came to 98 nM. Further, the Activity with Rattus norvegicus [7] was -57%; in experiment [2] it was 80%; in the experiment on Rattus norvegicus [11] it was 0.29 g.
`COc1ccc(Cn2c(Cc3ccccc3)nnc2[C@@H](Cc2c[nH]c3ccccc23)NC(=O)C(C)(C)N)c(OC)c1` returned a concentration for half-maximal inhibition (IC50) in experiment [1] of 560 nM. Besides, the Activity in [2] was 0%; in experiment [3] (filed as antagonist) it was “Antagonist”.
As to `CC(C)(N)C(=O)N[C@H](Cc1c[nH]c2ccccc12)c1nnc(CCc2c[nH]c3ccccc23)n1Cc1ccc(Cl)c(Cl)c1`, the Activity entry in experiment [4] was “Partial agonist”; in the experiment on Rattus norvegicus [7] it was -45%; in experiment [2], 28%; in the experiment with Rattus norvegicus [11] it was 0.41 g. The compound further yielded a half-inhibitory concentration (IC50) in [1] of 55 nM.
In experiment [1], `COc1ccc(Cn2c(Cc3ccccc3)nnc2[C@@H](Cc2c[nH]c3ccccc23)NC(=O)C(C)(C)N)cc1` returned an IC50 of 121 nM. Also, the Activity in the experiment on Rattus norvegicus [7] is -31%; in [2], 0%; with Rattus norvegicus [11], 0.17 g; in experiment [3] (filed as antagonist), “Antagonist”.
For `Cc1ccc(Cn2c(CCc3c[nH]c4ccccc34)nnc2[C@@H](Cc2c[nH]c3ccccc23)NC(=O)C(C)(C)N)cc1`, the concentration for a half-maximal effect (EC50) in [4] turned out to be 630 nM. Moreover, the Activity in the experiment with Rattus norvegicus [7] is -49%; in experiment [2], 69%; with Rattus norvegicus [11], 0.3 g.
In experiment [1], `COc1ccc(Cn2c(CCc3c[nH]c4ccccc34)nnc2[C@@H](Cc2c[nH]c3ccccc23)NC(=O)C(C)(C)N)c(OC)c1` had an IC50 of 108 nM. The Activity in the experiment on Rattus norvegicus [7] was -63%; in experiment [2] it was 0%; in the experiment on Rattus norvegicus [11], 0.06 g. For the same compound, the Kb in experiment [3] came out at 14 nM.
As for `CC(C)(N)C(=O)N[C@H](Cc1c[nH]c2ccccc12)c1nnc(CCCc2c[nH]c3ccccc23)n1CCc1c[nH]c2ccccc12`, the EC50 in experiment [4] was 140 nM. The compound also gave an IC50 in [1] of 14 nM. Further, the Activity with Rattus norvegicus [7] came to 54%; in experiment [2], 85%; with Rattus norvegicus [11], 0.22 g.
As to `COc1ccc(Cn2c(CCc3ccccc3)nnc2[C@@H](Cc2c[nH]c3ccccc23)NC(=O)C(C)(C)N)c(OC)c1`, the IC50 in experiment [1] was 60 nM. In addition, the Activity in experiment [2] came out at 0%. Also, the Kb in experiment [3] was 17 nM.
`COc1ccc(Cn2c(CCc3c[nH]c4ccccc34)nnc2[C@@H](Cc2c[nH]c3ccccc23)NC(=O)C(C)(C)N)cc1`: the Activity in the experiment with Rattus norvegicus [7] was -31%; in [2] it was 0%; in the experiment on Rattus norvegicus [11], 0.06 g.
With `CC(C)(N)C(=O)N[C@H](Cc1c[nH]c2ccccc12)c1nnc(CCc2c[nH]c3ccccc23)n1Cc1ccccc1`, the EC50 in experiment [4] was found to be 64 nM. The compound further displayed a concentration for half-maximal inhibition (IC50) in [1] of 15 nM. Besides, the Activity in the experiment on Rattus norvegicus [7] is given as -4%; with Rattus norvegicus [11], 0.02 g.
With `COc1cccc(Cn2c(CCc3ccccc3)nnc2[C@@H](Cc2c[nH]c3ccccc23)NC(=O)C(C)(C)N)c1`, the EC50 in experiment [4] stood at 45 nM. For the same compound, the Activity was -37% with Rattus norvegicus [7], 82% in experiment [2] and 0.01 g in the experiment on Rattus norvegicus [11].
In the case of `COc1ccccc1Cn1c(Cc2ccccc2)nnc1[C@@H](Cc1c[nH]c2ccccc12)NC(=O)C(C)(C)N`, the IC50 in experiment [1] amounted to 410 nM. The Activity in experiment [2] is 66%; in experiment [3] (filed as partial agonist), “Partial agonist”.
Consider `COc1ccc(Cn2c(CCCc3ccccc3)nnc2[C@@H](Cc2c[nH]c3ccccc23)NC(=O)C(C)(C)N)cc1`, for which the Activity in [2] was 0%. For the same compound, the antagonist equilibrium constant (Kb) in [3] amounted to 14 nM.
As for `Cc1ccc(Cn2c(CCCc3ccccc3)nnc2[C@@H](Cc2c[nH]c3ccccc23)NC(=O)C(C)(C)N)cc1`, the EC50 in [4] turned out to be 12 nM. This compound came in with an IC50 in experiment [1] of 21 nM. The Activity with Rattus norvegicus [7] was -55%; in experiment [2], 16%; with Rattus norvegicus [11], 0.74 g.
For the compound `COc1ccc(Cn2c(CCc3ccccc3)nnc2[C@@H](Cc2c[nH]c3ccccc23)NC(=O)C(C)(C)N)cc1`, the IC50 in experiment [1] is 11 nM. The Activity with Rattus norvegicus [7] was -10%; in experiment [2], 0%; in the experiment on Rattus norvegicus [11], 0.2 g. Moreover, in [3], the antagonist equilibrium constant (Kb) worked out at 5 nM.

Source of the values: ChEMBL document CHEMBL1143012, “Synthesis and pharmacological in vitro and in vivo evaluations of novel triazole derivatives as ligands of the ghrelin receptor. 1” (J Med Chem, 2007).
